According to ChEMBL document CHEMBL4024793, “Development of Stem-Cell-Mobilizing Agents Targeting CXCR4 Receptor for Peripheral Blood Stem Cell Transplantation and Beyond” (J Med Chem, 2018):
Active and inactive are the calls of the source. The calls are words filed in the database; no cut-off is given here.

Assays:
Rattus norvegicus [1] = experiment: Hepatotoxicity in Sprague-Dawley rat assessed as effect on liver weight at 50 mg/kg/day, sc administered for 14 days relative to control; format: toxicity, organism-based; conditions: in vivo, 336 h
Summary of the method: (§1)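 Non-GLP 14-day repeated-dose study in SD rats given 50 mg/kg/day SC. Major organs (liver, kidney, lung, heart) compared with vehicle for size, weight and colour. Blood analysed for hematological and biochemical parameters.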

[2] = target: C-C chemokine receptor type 1 (Homo sapiens) (UniProt P32246); experiment: Antagonist activity at human CCR1 expressed in CHOK1 cells assessed as inhibition of CCL3-induced cAMP accumulation at 10 uM preincubated for 30 mins followed agonist addition measured after 30 to 60 mins; format: functional, cell-based
Summary of the method: (§2)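 GPCR cAMP assay with a single test concentration of 10 μM; result expressed as percentage inhibition for each chemokine receptor.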

Mus musculus [3] = experiment: Induction hematopoietic stem cell mobilization in sc dosed C57BL/6 mouse assessed as increase in CXCR4+ cells in blood measured after 2 hrs by APC-conjugated anti-CXCR4 -staining based flow cytometry relative to vehicle control; format: functional; conditions: C57BL/6, sc, read-out: MED
Summary of the method: (§3)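 Male C57BL/6 mice, 8–10 weeks old, given a single SC injection at escalating doses of 1, 6, 20, 35 and 50 mg/kg. Blood collected 2 h later and stained with antibodies including APC-anti-CXCR4. CXCR4⁺ cells counted by flow cytometry, at least 60,000 events per sample. n = 3 per group; mean ± SEM; t test against vehicle.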

Mus musculus [4] = experiment: In vivo antagonist activity at CXCR4 in C57BL/6 mouse assessed as induction of neutrophils molization at 35 mg/kg, sc measured after 2 hrs relative to untreated control; format: functional
Mus musculus [5] = experiment: In vivo antagonist activity at CXCR4 in C57BL/6 mouse assessed as induction of monocytes molization at 35 mg/kg, sc measured after 2 hrs relative to AMD3100; format: functional; parameters: scale not given: the % may be the effect or the level left
Summary of the method: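 C57BL/6 mice given a single SC injection at 6 or 35 mg/kg. Blood collected 2 h after dosing and analysed for total white blood cells, neutrophils, lymphocytes and monocytes.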

Mus musculus [6] = experiment: In vivo antagonist activity at CXCR4 in C57BL/6 mouse assessed as induction of lymphocytes molization at 35 mg/kg, sc measured after 2 hrs relative to untreated control; format: functional
Rattus norvegicus [7] = experiment: Toxicity in Sprague-Dawley rat assessed as effect on hematology parameters at 50 mg/kg/day, sc administered for 14 days relative to control; format: organism-based; conditions: in vivo, 336 h; summary of the method: as §1
Cytochrome P450 2E1 = Cytochrome P450 2E1 (Homo sapiens, UniProt P05181); experiment: Inhibition of human liver microsomal CYP2E1; format: ADME
[8] = target: C-X-C chemokine receptor type 2 (Homo sapiens) (UniProt P25025); experiment: Antagonist activity at human CXCR2 expressed in CHOK1 cells assessed as inhibition of interleukin-8-induced cAMP accumulation at 10 uM preincubated for 30 mins followed agonist addition measured after 30 to 60 mins; format: functional, cell-based; summary of the method: as §2
Rattus norvegicus [9] = experiment: Toxicity in Sprague-Dawley rat assessed as effect on lung weight at 50 mg/kg/day, sc administered for 14 days relative to control; format: organism-based; conditions: in vivo, 336 h; summary of the method: as §1
[10] = target: Voltage-gated inwardly rectifying potassium channel KCNH2 (Homo sapiens, UniProt Q12809); experiment: Inhibition of human ERG expressed in CHO cells up to 100 uM by automated patch-clamp assay; format: cell-based
Summary of the method: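 hERG liability examined by patch-clamp at concentrations up to 100 μM.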

Mus musculus [11] = experiment: Induction hematopoietic stem cell mobilization in C57BL/6 mouse assessed as increase in CXCR4+ cells in blood at 50 mg/kg, sc measured after 2 hrs by APC-conjugated anti-CXCR4-staining based flow cytometry relative to vehicle control; format: functional, organism-based; summary of the method: as §3
[12] = target: Chemokine XC receptor 1 (Homo sapiens) (UniProt P46094); experiment: Antagonist activity at human XCR1 expressed in CHOK1 cells assessed as inhibition of lymphotactin-induced cAMP accumulation at 10 uM preincubated for 30 mins followed agonist addition measured after 30 to 60 mins; format: functional, cell-based; summary of the method: as §2
Rattus norvegicus [13] = experiment: Toxicity in Sprague-Dawley rat assessed as effect on lung color at 50 mg/kg/day, sc administered for 14 days relative to control; format: organism-based; conditions: in vivo, 336 h; summary of the method: as §1
Mus musculus [14] = experiment: Therapeutic ratio of MTD for sc dosed C57BL/6 mouse to MED for hematopoietic stem cell mobilization in sc dosed C57BL/6 mouse
Summary of the method: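 MTD: C57BL/6 or ICR male mice dosed SC from low to high, n = 3 per group; MTD is the highest dose with zero mortality (0/3). MED: lowest SC dose raising blood CXCR4⁺ cells at 2 h, by flow cytometry, in the escalating-dose study. Ratio calculated as MTD/MED.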

[15] = Acute toxicity in sc dosed C57BL/6 mouse assessed as maximum tolerated dose by measuring mortality; format: organism-based; conditions: in vivo
Summary of the method: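 Male C57BL/6 or ICR mice (n = 3/group) dosed subcutaneously with escalating doses, low to high; MTD taken as highest dose giving zero mortality (0/3).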

Cytochrome P450 3A4 = Cytochrome P450 3A4 (Homo sapiens, UniProt P08684); experiment: Inhibition of human liver microsomal CYP3A4; format: ADME
Mus musculus [16] = experiment: In vivo antagonist activity at CXCR4 in C57BL/6 mouse assessed as induction of monocytes molization at 35 mg/kg, sc measured after 2 hrs relative to untreated control; format: functional
Mus musculus [17] = experiment: Induction of hematopoietic stem cell mobilization in C57BL/6 mouse PBMC assessed as increase in CFU-GM colonies at 35 mg/kg, sc administered on day 5 post G-CSF addition measured after 2 hrs post dose by colony forming assay; format: functional, organism-based
Summary of the method: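 Male C57BL/6 mice received G-CSF 100 µg/kg SC daily for 4 days. On day 5 they received G-CSF plus compound SC (6 or 35 mg/kg). Heparinized blood taken 2 h later; PBMCs isolated and cultured in methylcellulose medium for 10–14 days. CFU-GM colonies (aggregates of ≥50 cells) counted under an inverted microscope. 8–12 mice per group; mean ± SEM; t test against G-CSF alone.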

Cytochrome P450 2D6 = Cytochrome P450 2D6 (Homo sapiens, UniProt P10635); experiment: Inhibition of human liver microsomal CYP2D6; format: ADME
[18] = Cmax in C57BL/6 mouse at 6 mg/kg, sc measured up to 4 hrs post dose by LC-MS/MS analysis; format: ADME, organism-based; parameters: dose 6 mg/kg, route subcutaneous; conditions: in vivo
Summary of the method: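 Male C57BL/6 mice (23.4–25.4 g), quarantined one week, non-fasted, n = 3; single SC dose of 6 mg/kg in 100% saline. Blood taken by cardiac puncture at 0, 0.03, 0.08, 0.25, 1, 1.5, 2 and 4 h and stored at -80 °C. Plasma analysed by LC–MS/MS; parameters from non-compartmental analysis; mean ± SD.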

[19] = target: C-X-C chemokine receptor type 6 (Homo sapiens) (UniProt O00574); experiment: Antagonist activity at human CXCR6 at 10 uM preincubated for 30 mins followed agonist addition measured after 30 to 60 mins by cAMP assay; format: functional; summary of the method: as §2
Rattus norvegicus [20] = experiment: Cardiotoxicity in Sprague-Dawley rat assessed as effect on heart color at 50 mg/kg/day, sc administered for 14 days relative to control; format: toxicity, organism-based; conditions: in vivo, 336 h; summary of the method: as §1
[21] = Cytotoxicity against human Detroit 551 cells; format: cell-based
Cytochrome P450 2C19 = Cytochrome P450 2C19 (Homo sapiens, UniProt P33261); experiment: Inhibition of human liver microsomal CYP2C19; format: ADME
Chain of Cytochrome P450 2C19 (P33261 whole entry): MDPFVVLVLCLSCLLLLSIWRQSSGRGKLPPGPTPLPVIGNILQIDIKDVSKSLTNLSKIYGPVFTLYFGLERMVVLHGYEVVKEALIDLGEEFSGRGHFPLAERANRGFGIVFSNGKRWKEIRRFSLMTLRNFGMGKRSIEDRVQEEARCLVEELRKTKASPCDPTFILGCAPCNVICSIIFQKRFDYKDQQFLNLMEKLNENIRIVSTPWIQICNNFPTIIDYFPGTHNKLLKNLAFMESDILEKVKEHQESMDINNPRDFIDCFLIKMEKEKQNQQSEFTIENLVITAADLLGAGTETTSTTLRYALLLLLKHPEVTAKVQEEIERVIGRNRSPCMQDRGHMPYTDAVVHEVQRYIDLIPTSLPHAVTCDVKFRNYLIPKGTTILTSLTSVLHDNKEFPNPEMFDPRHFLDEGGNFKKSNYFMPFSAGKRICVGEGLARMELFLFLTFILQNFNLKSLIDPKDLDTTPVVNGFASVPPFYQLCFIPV

Chain of Cytochrome P450 3A4 (P08684 whole entry): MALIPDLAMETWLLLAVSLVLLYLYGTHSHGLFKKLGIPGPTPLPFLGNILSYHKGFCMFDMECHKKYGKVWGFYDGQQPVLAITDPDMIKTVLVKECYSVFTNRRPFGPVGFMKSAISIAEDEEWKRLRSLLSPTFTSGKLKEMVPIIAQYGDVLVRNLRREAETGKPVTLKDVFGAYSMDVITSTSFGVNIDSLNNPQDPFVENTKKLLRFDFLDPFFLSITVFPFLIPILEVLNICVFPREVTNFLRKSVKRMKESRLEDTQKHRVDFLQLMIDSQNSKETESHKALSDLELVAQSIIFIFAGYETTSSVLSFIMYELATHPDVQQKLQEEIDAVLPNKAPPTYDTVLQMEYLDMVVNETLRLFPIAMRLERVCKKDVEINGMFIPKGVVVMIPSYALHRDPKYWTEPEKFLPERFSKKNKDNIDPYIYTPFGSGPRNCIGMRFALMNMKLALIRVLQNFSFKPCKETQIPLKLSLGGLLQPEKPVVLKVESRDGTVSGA
Chain of C-X-C chemokine receptor type 2 (Homo sapiens) (P25025 whole entry): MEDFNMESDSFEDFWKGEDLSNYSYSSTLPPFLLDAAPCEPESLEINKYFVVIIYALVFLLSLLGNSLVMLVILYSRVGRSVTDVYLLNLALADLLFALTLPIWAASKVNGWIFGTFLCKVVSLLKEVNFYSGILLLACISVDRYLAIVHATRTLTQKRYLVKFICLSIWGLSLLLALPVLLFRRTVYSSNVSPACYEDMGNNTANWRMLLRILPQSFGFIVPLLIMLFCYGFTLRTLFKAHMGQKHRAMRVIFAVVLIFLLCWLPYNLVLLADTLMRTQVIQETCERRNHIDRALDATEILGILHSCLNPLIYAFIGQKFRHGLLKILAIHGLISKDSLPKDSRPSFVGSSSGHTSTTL
Chain of Chemokine XC receptor 1 (Homo sapiens) (P46094 whole entry): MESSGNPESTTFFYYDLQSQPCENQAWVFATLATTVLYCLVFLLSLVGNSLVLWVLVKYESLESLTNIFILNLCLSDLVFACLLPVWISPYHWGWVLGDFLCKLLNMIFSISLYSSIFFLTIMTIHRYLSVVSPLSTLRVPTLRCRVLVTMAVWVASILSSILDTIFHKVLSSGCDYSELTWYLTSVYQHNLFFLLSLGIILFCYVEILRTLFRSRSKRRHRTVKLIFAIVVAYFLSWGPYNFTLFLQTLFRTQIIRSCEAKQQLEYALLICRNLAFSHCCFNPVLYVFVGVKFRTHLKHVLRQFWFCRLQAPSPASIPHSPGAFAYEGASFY
Chain of Voltage-gated inwardly rectifying potassium channel KCNH2 (Q12809 whole entry): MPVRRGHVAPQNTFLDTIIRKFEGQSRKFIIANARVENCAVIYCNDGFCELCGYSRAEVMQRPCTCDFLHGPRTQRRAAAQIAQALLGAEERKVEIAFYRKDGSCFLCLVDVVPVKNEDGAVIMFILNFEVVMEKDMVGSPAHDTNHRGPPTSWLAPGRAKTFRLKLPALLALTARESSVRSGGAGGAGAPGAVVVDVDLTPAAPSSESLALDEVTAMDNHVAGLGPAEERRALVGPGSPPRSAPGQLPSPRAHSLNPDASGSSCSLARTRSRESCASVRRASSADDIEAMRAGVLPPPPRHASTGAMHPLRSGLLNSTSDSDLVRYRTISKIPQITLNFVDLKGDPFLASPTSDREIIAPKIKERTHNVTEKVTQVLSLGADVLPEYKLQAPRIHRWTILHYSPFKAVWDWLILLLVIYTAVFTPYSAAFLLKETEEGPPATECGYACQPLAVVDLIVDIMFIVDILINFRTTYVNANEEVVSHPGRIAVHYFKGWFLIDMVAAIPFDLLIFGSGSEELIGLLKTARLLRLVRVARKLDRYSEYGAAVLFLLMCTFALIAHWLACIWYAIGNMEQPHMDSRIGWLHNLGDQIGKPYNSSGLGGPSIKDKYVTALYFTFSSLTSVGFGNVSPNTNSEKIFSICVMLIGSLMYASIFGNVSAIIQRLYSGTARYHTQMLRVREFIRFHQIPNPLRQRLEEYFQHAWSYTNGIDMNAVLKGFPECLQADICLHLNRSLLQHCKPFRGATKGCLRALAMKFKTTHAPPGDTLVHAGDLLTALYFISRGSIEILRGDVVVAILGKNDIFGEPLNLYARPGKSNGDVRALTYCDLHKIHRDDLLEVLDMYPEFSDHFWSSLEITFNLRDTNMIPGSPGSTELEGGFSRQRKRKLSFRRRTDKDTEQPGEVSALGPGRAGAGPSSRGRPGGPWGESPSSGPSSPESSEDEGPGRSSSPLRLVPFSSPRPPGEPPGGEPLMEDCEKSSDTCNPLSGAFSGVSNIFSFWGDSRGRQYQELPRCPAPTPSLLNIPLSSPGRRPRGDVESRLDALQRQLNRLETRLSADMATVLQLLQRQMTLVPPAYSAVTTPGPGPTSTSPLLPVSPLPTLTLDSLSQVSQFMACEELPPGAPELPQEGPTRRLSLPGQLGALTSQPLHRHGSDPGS
Chain of C-C chemokine receptor type 1 (Homo sapiens) (P32246 whole entry): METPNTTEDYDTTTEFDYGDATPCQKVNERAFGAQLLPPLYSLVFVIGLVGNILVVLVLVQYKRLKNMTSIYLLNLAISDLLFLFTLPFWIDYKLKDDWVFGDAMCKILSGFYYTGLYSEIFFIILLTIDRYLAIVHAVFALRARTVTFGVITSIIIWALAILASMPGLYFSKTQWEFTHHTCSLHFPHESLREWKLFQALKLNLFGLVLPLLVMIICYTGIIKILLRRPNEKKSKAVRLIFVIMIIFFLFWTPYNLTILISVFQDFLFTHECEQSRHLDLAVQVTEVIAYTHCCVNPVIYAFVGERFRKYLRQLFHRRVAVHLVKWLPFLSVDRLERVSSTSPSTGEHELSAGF
Chain of Cytochrome P450 2D6 (P10635 whole entry): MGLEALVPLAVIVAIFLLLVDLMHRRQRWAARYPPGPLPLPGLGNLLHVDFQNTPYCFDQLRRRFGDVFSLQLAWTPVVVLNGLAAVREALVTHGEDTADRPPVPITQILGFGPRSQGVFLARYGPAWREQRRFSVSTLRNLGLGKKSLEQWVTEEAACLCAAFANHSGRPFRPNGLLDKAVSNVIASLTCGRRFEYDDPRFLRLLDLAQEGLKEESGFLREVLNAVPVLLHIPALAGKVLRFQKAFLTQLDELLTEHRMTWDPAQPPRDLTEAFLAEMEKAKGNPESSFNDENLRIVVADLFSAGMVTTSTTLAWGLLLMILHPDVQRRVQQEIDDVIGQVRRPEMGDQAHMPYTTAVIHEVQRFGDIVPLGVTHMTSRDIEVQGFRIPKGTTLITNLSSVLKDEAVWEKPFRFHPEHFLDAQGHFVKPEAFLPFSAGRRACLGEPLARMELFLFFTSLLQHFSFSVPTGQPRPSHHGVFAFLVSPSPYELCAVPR
Chain of C-X-C chemokine receptor type 6 (Homo sapiens) (O00574 whole entry, looked up): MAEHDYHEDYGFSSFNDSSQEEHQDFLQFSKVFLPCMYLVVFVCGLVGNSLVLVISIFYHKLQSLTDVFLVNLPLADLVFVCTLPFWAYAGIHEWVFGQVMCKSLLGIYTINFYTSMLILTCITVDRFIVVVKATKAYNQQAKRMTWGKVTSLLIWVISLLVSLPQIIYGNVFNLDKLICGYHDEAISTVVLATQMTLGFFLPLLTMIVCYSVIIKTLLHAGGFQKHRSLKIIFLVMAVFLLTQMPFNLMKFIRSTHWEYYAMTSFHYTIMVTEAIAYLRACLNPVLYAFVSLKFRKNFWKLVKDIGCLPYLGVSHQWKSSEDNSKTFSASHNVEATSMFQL
Chain of Cytochrome P450 2E1 (P05181 whole entry): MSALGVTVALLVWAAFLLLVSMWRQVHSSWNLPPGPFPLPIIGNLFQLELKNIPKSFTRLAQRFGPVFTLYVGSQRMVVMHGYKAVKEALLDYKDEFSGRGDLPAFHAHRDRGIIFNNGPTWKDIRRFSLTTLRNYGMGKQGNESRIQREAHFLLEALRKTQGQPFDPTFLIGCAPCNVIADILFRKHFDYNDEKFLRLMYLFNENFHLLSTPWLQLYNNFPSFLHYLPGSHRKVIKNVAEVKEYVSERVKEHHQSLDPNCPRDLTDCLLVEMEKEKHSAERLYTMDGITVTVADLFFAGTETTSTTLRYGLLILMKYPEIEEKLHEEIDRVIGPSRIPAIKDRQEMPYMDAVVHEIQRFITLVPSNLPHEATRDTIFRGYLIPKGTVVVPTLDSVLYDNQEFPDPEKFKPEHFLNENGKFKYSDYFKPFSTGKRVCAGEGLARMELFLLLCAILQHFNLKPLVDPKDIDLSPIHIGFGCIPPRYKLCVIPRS

## Cc1cc(NC2CCN(C(=O)CCNCC(=O)O)CC2)nc(NCc2cn(CCCNCCCNC3CCCCC3)nn2)n1
Rattus norvegicus [1]
  Activity: Non-Toxic
[2]
  Efficacy: -1.2%
Mus musculus [3]
  minimal effective dose: 6 mg/kg
Mus musculus [4]
  fold change (FC): 2 - 4
Mus musculus [5]
  Activity: 30 - 50%
Mus musculus [6]
  fold change (FC): 2 - 4
Rattus norvegicus [7]
  Activity: Non-Toxic
Cytochrome P450 2E1
  IC50: > 100 µM
[8]
  Efficacy: 0.5%
Rattus norvegicus [9]
  Activity: Non-Toxic
[10]
  inhibition (INH): Not Active
Mus musculus [11]
  Activity: inactive
[12]
  Efficacy: -2.8%
Rattus norvegicus [13]
  Activity: Non-Toxic
Mus musculus [14]
  TI: 12.5
[15]
  MTD: 75 mg/kg
Cytochrome P450 3A4
  IC50: > 100 µM
Mus musculus [16]
  fold change (FC): 2 - 4
Mus musculus [17]
  Activity: Active
Cytochrome P450 2D6
  IC50: > 100 µM
[18]
  Cmax: 16400 ng/mL
[19]
  Efficacy: -3.9%
Rattus norvegicus [20]
  Activity: Non-Toxic
[21]
  CC50: > 100 µM
Cytochrome P450 2C19
  IC50: > 100 µM
